The list is not random: actives were taken first. Their share in the collection is about 1.2%.
procasp7 counter = counter-screen for procaspase-3 activators: activators of human procaspase-7 | recombinant procaspase-7, Ac-DEVD-pNA absorbance 405 nm; D23A/D198A/D206A triple mutant, cannot self-cleave; scale: DMSO 0, 5 µM enzyme 100 | activation, % at 8.5 µM | 0.093% of 330,000 active | P55210;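 active = percent activation above the screen-wide mean plus 3 SD, cut at about 25% in these data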
Target sequence (P55210 whole entry D23A/D198A/D206A): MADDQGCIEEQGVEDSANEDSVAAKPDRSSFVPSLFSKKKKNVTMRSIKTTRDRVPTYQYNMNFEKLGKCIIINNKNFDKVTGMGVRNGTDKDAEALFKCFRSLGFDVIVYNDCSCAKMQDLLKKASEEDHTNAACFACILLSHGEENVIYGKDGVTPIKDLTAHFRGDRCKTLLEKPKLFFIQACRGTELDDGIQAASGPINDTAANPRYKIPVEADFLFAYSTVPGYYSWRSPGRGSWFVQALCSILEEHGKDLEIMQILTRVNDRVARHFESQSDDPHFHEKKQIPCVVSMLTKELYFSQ
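System: Uncleavable procaspase-7 mutant enzyme; Amount: 2 µM procaspase-7 mutant as dispensed; Schedule: 1 h compound preincubation, 2 h substrate cleavage, 25 °C; Measured by: 405 nm absorbance of p-nitroaniline; Evaluation: percent activation from buffer-corrected 0–120 min absorbance change; Control set: low DMSO alone, high DMSO plus 5 µM PC-7.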
procasp3 activ = activators of human procaspase-3; 0.11% of 330,000 active; P42574; activation, % at 8.5 µM; recombinant procaspase-3 D3A, Ac-DEVD-pNA absorbance 405 nm;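 active = activation above the mean of all tested compounds plus 3 SD, cut at about 21% in these data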
Target sequence (P42574 whole entry D9A/D28A/D175A): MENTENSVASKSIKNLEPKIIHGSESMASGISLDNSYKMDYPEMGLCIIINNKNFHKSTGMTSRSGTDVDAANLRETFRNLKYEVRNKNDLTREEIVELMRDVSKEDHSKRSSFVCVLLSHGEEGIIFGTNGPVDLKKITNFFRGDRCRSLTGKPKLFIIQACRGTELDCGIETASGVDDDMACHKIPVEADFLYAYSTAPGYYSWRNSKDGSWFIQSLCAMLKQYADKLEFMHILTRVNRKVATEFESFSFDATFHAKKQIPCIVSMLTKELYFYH
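Evaluation: percent activation relative to control range; Material: Procaspase-3 D3A mutant, all three cleavage aspartates alanine; Compound: single dose, 8.5 µM nominal compound, 0.8% DMSO; Replication: one well per compound; Signal: absorbance at 405 nm, 0 and 120 min; Schedule: 1 h preincubation plus 2 h reaction at 25 °C.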
LANA-H2B inh = blocks KSHV LANA binding to histone H2A/H2B. cell-free LANA-H2A/H2B peptide, fluorescence polarization. Q9QR71. inhibition, % (no concentration beside the values). AID 2629. 0.6% of 320,000 active; in the data active = inhibition mostly above about 10%, no sharp cut-off; inactive = mostly below about 6.7%
ARFGAP1 inh = rat ARFGAP1 inhibition; Q62848; Arfgap1-stimulated ARF1 GTP hydrolysis, GDP FP detection; AID 651572; 0.26% of 360,000 active; inhibition, % at 16.5 µM;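 active = inhibition above a per-plate limit, mean inhibition of low control wells plus 3 SD, cut at about 25% in these data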
Target sequence (Q62848 1-136 limits assumed): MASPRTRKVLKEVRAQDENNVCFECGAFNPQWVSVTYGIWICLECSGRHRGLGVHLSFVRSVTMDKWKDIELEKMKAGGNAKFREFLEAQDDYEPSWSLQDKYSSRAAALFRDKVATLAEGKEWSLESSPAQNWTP
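Replicates: Single well per compound | Assay system: Truncated rat Arfgap1 GAP domain | Control set: No-Arfgap1 wells (100%) versus DMSO full-reaction wells (0%) | Times: Enzyme reaction 120 min at 25 °C after 20 min preincubation | Reagent: Human ARF1(Δ1-17)-GTP substrate | Measured by: Tracer-displacement fluorescence polarization with EDTA stop, 620/688 nm | Measure: Percent inhibition of Arfgap1-stimulated GTP hydrolysis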
CR mimetic SO = lowers age-related superoxide in aged yeast cells. S. cerevisiae aged cells, superoxide DHE fluorescence; hits give low values. superoxide response (% of plate mean), % at 10 µM. 0.18% of 330,000 active. AID 2690;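 active = superoxide response under a set limit, about three screen SD below normal, cut at about 65% in these data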;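 note: yeast aged for seven days with compound at 30 °C before DHE staining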
ASAP1 GAP inh = ASAP1 ArfGAP inhibition; ASAP1-stimulated ARF1 GTP hydrolysis, GDP FP detection; inhibition, % at 16.5 µM; 0.19% of 360,000 active; in the data active = inhibition above about 25%
Each line names hits and unclear results; the compound was inactive in the other large screens; ! = repeats disagree.

N#Cc1cc(F)cc(OCCCN2CCC(C(O)(c3ccccc3)c3ccccc3)CC2)c1	none (no result: procasp7 counter, procasp3 activ, LANA-H2B inh, CR mimetic SO)
O=c1[nH]cnc2sc(-c3ccccc3)cc12	none
COc1ccc2nc3cccc(OC)c3nc2c1	none
CC(C)(C)c1cc[n+](-c2[nH]c(=O)sc2/C=N/NC([S-])=Nc2ccccc2)cc1	LANA-H2B inh 42
CCCn1nc(-c2ccccc2)c2nc3ccccc3nc21	none
NS(=O)(=O)c1ccc(NCCCn2ccnc2)c([N+](=O)[O-])c1	none
CCCCNC(=O)c1ccc(SCC(=O)N(CC)CC)c([N+](=O)[O-])c1	LANA-H2B inh 79
O=C(CNC(=O)c1ccccc1F)NCCN1C(=O)S/C(=C\c2ccc3c(c2)OCO3)C1=O	LANA-H2B inh 28
CCOC(=O)c1ccccc1NC(=O)COC(=O)CN1C(=O)C2CC=CCC2C1=O (stereo not drawn)	LANA-H2B inh 162
O=c1cc(-c2ccccc2)nc2cc(-c3ccco3)[nH]n12	CR mimetic SO 63
CCOc1ccc(OCCCC(=O)NCCc2ccc(OC)cc2)cc1	LANA-H2B inh 11
O=C(CCN1CCN(Cc2ccccc2)CC1)Nc1ccccc1Cl	none
CN(C(=O)CS(=O)(=O)c1cn(CC(=O)N2CCOCC2)c2ccccc12)c1ccccc1	LANA-H2B inh 34
Cc1cc(S(=O)(=O)Nc2ccc(C(=O)NCC3CCCO3)cc2)ccc1F (stereo not drawn)	none
COC(=O)c1cccc(-c2ccc(C(c3c(C)[nH][nH]c3=O)c3c(C)[nH][nH]c3=O)o2)c1	ARFGAP1 inh 32, ASAP1 GAP inh 26
CCCCOC(=O)COc1ccc(Cl)cc1Cl	LANA-H2B inh 14
CN(C)CCNC(=O)C(=O)Nc1cc2c3c(c1)CCC(=O)N3CCC2	none
Cc1cc(C(=O)COC(=O)CCc2nc3ccccc3s2)c(C)n1C	LANA-H2B inh 13
CCOC(=O)c1ccc(N2C(=O)C(O)=C(C(C)=O)C2c2ccc([N+](=O)[O-])cc2)cc1 (stereo not drawn)	none
CCCC1C2CN(C(C)C)CC=C2C(C#N)=C(N)C1(C#N)C#N (stereo not drawn)	LANA-H2B inh 30
COC(=O)C1=C(C)N(Cc2ccccc2C(F)(F)F)C(=NCc2ccc(C(F)(F)F)cc2)NC1c1ccccc1 (stereo not drawn)	none (no result: procasp7 counter, procasp3 activ, LANA-H2B inh, CR mimetic SO)
Cc1ccc(OCC(=O)N/N=C\c2ccc(O)c([N+](=O)[O-])c2)c([N+](=O)[O-])c1	LANA-H2B inh 13
Cc1cc(N=Nc2ccc(C)c(N=Nc3cc(C)c(N)cc3N)c2)c(N)cc1N	ARFGAP1 inh 25
Cc1ccc(-n2nnnc2SCC(=O)c2c(N)n(C3CC3)c(=O)[nH]c2=O)cc1	LANA-H2B inh 17
O=c1c2ccccc2nnn1Cc1ccc(F)cc1	none
COc1ccc(NC(=O)c2sc3nc(C)cc(C)c3c2N)cc1	none
CCOc1ccc(N(CC(=O)NC2CCCCC2)C(=O)CNC(=O)c2ccco2)cc1	LANA-H2B inh 26
Cc1nc2ccc(NC(=O)[C@@H](NC(=O)c3c(F)cccc3F)C(C)C)cc2s1	LANA-H2B inh active
O=c1oc2cc(OCc3c(F)cccc3Cl)ccc2cc1-c1ccccn1	none
CC(=O)OC1CCC2C3CCc4cc(O)ccc4C3CCC12C (stereo not drawn)	none (no result: procasp7 counter, procasp3 activ, LANA-H2B inh, CR mimetic SO)
Cc1ccc(C)c(-n2ccnc2SCC(=O)c2c(N)n(C3CC3)c(=O)[nH]c2=O)c1	LANA-H2B inh active
CC(C)=CC(=O)NCC1CCN(C(=O)C(=O)c2cc3ccccc3o2)CC1	none (no result: procasp7 counter, procasp3 activ, LANA-H2B inh, CR mimetic SO)
CCOCC(=O)Nc1cc([N+](=O)[O-])ccc1OC	LANA-H2B inh 22
Cc1cc(NC(=O)/C(C#N)=C/c2ccco2)n(-c2ccccc2)n1	none
C=CCN1[C@@H](C)[C@H](c2ccccc2)Oc2cccc(NCCc3ccccc3)c2S1(=O)=O	none (no result: procasp7 counter, procasp3 activ, LANA-H2B inh, CR mimetic SO)
Cc1cc(C)n(CC(O)Cn2c3ccc(Br)cc3c3cc(Br)ccc32)c(=O)n1 (stereo not drawn)	LANA-H2B inh 15
CC(C)(C)N(Cc1ccccc1)C(=O)c1ccc(Br)o1	LANA-H2B inh 9.6
O=C1COc2ccc(C(=O)COC(=O)CCCOc3ccccc3)cc2N1	none (no result: procasp7 counter, procasp3 activ, LANA-H2B inh, CR mimetic SO)
COC(=O)C1=C(C)N(C)C(=NCc2cc(OC)c(OC)c(OC)c2)NC1c1cccc(C(F)(F)F)c1 (stereo not drawn)	none (no result: procasp7 counter, procasp3 activ, LANA-H2B inh, CR mimetic SO)
Cc1ccccc1NC(=O)Cc1nc(COC(=O)COc2ccc(C(C)(C)C)cc2)cs1	LANA-H2B inh 17
COC(C[C@H](O)CC(=O)[C@H](C)OCc1ccccc1)OC	none (no result: procasp7 counter, procasp3 activ, LANA-H2B inh, CR mimetic SO)
CCOC(=O)NC1(NC2CCCCC2)Oc2ccccc2O1	none
CN(C)CCCNC(=O)c1ccc(Cl)c(S(=O)(=O)N2CCCCCC2)c1	none
Nc1[nH]c(C(=O)c2ccc(Cl)cc2)c(-c2ccc(Br)cc2)c1C(=O)c1c[nH]c2ccc(F)cc12	none (no result: procasp7 counter, procasp3 activ, LANA-H2B inh, CR mimetic SO)
COc1cccc(C(C)NC(=O)Nc2ccccc2Cl)c1 (stereo not drawn)	LANA-H2B inh 15
CC(=O)NS(=O)(=O)c1ccc(NC(=S)NC(=O)C(C)C)cc1	none (no result: LANA-H2B inh)
N#Cc1ccc(NC(=O)COC(=O)CCc2nc3ccccc3c(=O)[nH]2)cc1	none
CC1CC(OC(=O)C(O)c2ccccc2)CC(C)(C)N1C (stereo not drawn)	LANA-H2B inh 17
CC(C(=O)Nc1ncn[nH]1)N1C(=O)c2ccccc2C1=O (stereo not drawn)	LANA-H2B inh 17
O=C(NCC1COc2ccccc2O1)c1cccc(S(=O)(=O)N2CCOCC2)c1 (stereo not drawn)	LANA-H2B inh 26
O=C(NC(CO)Cc1ccc([N+](=O)[O-])cc1)C(Cl)Cl (stereo not drawn)	LANA-H2B inh 22 (no result: ARFGAP1 inh, ASAP1 GAP inh)
COC(=O)[C@]12C[C@H](CC(=O)NCCCN3CCCC3=O)C(=O)N(Cc3ccc4c(c3)OCO4)C1=C[C@H](COCc1ccccc1)O[C@@H]2C	none (no result: procasp7 counter, procasp3 activ, LANA-H2B inh, CR mimetic SO)
O=C(Nc1ccc(-n2cnnn2)cc1)C1CCCCC1	LANA-H2B inh 13
CCN1C/C(=C/c2cccs2)c2nc3ccccc3c(C(=O)O)c2C1	LANA-H2B inh 11
COCCCn1c(=NC(=O)c2ccccc2)c(C#N)cc2c(=O)n3cccc(C)c3nc21	LANA-H2B inh 27
